Converted amounts (≈) assume the structure as drawn.
Legend:
Nakaseomyces glabratus [1] = experiment: Antifungal activity against Candida glabrata 20/I after 24 hrs by broth microdilution method; format: functional
Procedure, shortened: (§1)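 In vitro antifungal screening against eight strains. Compounds tested at concentrations in the range 62.5–1.95 µmol/L.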

Pichia kudriavzevii [2] = experiment: Antifungal activity against Candida krusei E28 after 48 hrs by broth microdilution method; format: functional; procedure, shortened: as §1
Lichtheimia corymbifera [3] = experiment: Antifungal activity against Absidia corymbifera 272 after 48 hrs by broth microdilution method; format: functional; procedure, shortened: as §1
[4] = system: Mycobacterium tuberculosis; experiment: Antitubercular activity against Mycobacterium tuberculosis H37Rv by microplate alamar blue assay; format: functional
[5] = system: Trichophyton mentagrophytes; experiment: Antifungal activity against Trichophyton mentagrophytes 445 after 24 hrs by broth microdilution method; format: functional; procedure, shortened: as §1
Nakaseomyces glabratus [6] = experiment: Antifungal activity against Candida glabrata 20/I after 48 hrs by broth microdilution method; format: functional; procedure, shortened: as §1
Candida tropicalis [7] = experiment: Antifungal activity against Candida tropicalis ATCC 156 after 48 hrs by broth microdilution method; format: functional; conditions: ATCC 156, 48 h; procedure, shortened: as §1
Trichosporon beigelii [8] = experiment: Antifungal activity against Trichosporon beigelii 1188 after 48 hrs by broth microdilution method; format: functional; procedure, shortened: as §1
[9] = Lipophilicity, log K of the compound; format: physicochemical
Procedure, shortened: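 Mobile phase used methanol as organic modifier. The capacity factor k was measured and log k calculated from it. Chiral compounds were measured several times.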

Candida albicans [10] = experiment: Antifungal activity against Candida albicans ATCC 44859 after 48 hrs by broth microdilution method; format: functional; conditions: ATCC 44859, 48 h; procedure, shortened: as §1
Lichtheimia corymbifera [11] = experiment: Antifungal activity against Absidia corymbifera 272 after 24 hrs by broth microdilution method; format: functional; procedure, shortened: as §1
Aspergillus fumigatus [12] = experiment: Antifungal activity against Aspergillus fumigatus 231 after 48 hrs by broth microdilution method; format: functional; procedure, shortened: as §1
Trichosporon beigelii [13] = experiment: Antifungal activity against Trichosporon beigelii 1188 after 24 hrs by broth microdilution method; format: functional; procedure, shortened: as §1
Pichia kudriavzevii [14] = experiment: Antifungal activity against Candida krusei E28 after 24 hrs by broth microdilution method; format: functional; procedure, shortened: as §1
Candida tropicalis [15] = experiment: Antifungal activity against Candida tropicalis ATCC 156 after 24 hrs by broth microdilution method; format: functional; conditions: ATCC 156, 24 h; procedure, shortened: as §1
[16] = system: Trichophyton mentagrophytes; experiment: Antifungal activity against Trichophyton mentagrophytes 445 after 48 hrs by broth microdilution method; format: functional; procedure, shortened: as §1
Aspergillus fumigatus [17] = experiment: Antifungal activity against Aspergillus fumigatus 231 after 24 hrs by broth microdilution method; format: functional; procedure, shortened: as §1
[18] = system: Mycobacterium tuberculosis; experiment: Antitubercular activity against Mycobacterium tuberculosis H37Rv at 6.25 ug/ml by microplate alamar blue assay; format: functional
Procedure, shortened: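 Primary single-concentration screen at the TAACF against M. tuberculosis H37Rv (ATCC 27294) in BACTEC 12B medium, read by Microplate Alamar Blue Assay. Each compound was tested at 6.25 per mL, or at the molar equivalent of the highest-molecular-weight compound in its congener series.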

Candida albicans [19] = experiment: Antifungal activity against Candida albicans ATCC 44859 after 24 hrs by broth microdilution method; format: functional; conditions: ATCC 44859, 24 h; procedure, shortened: as §1

Structure (SMILES) | IC80 (Nakaseomyces glabratus [1]) [µg/mL] | IC80 (Pichia kudriavzevii [2]) [µg/mL] | IC80 (Lichtheimia corymbifera [3]) [µg/mL] | MIC [4] [µg/mL] | IC80 [5] [µg/mL] | IC80 (Nakaseomyces glabratus [6]) [µg/mL] | IC80 (Candida tropicalis [7]) [µg/mL] | IC80 (Trichosporon beigelii [8]) [µg/mL] | log K [9] | IC80 (Candida albicans [10]) [µg/mL] | IC80 (Lichtheimia corymbifera [11]) [µg/mL] | IC80 (Aspergillus fumigatus [12]) [µg/mL] | IC80 (Trichosporon beigelii [13]) [µg/mL] | IC80 (Pichia kudriavzevii [14]) [µg/mL] | IC80 (Candida tropicalis [15]) [µg/mL] | IC80 [16] [µg/mL] | IC80 (Aspergillus fumigatus [17]) [µg/mL] | inhibition at 6.25 µg/mL [18] [%] | IC80 (Candida albicans [19]) [µg/mL]
CC(C)[C@H](NC(=O)OCc1ccccc1)C(=O)Oc1ccc(Cl)cc1C(=O)Nc1ccc(Cl)cc1 | > 62.5 | 15.6 (≈ 30.3 µM) | > 62.5 | > 6.25 | 15.6 (≈ 30.3 µM) | > 62.5 | > 62.5 | 31.2 (≈ 60.6 µM) | 0.9421 | > 62.5 | > 62.5 | > 62.5 | > 62.5 | 31.2 (≈ 60.6 µM) | > 62.5 | 15.6 (≈ 30.3 µM) | > 62.5 | 38 | > 62.5
NNC(=O)c1ccncc1 [ISONIAZID] | – | – | – | 0.025 (≈ 0.182 µM) | – | – | – | – | – | – | – | – | – | – | – | – | – | – | –
O=C(CNC(=O)OCc1ccccc1)Oc1ccc(Cl)cc1C(=O)Nc1ccc(C(F)(F)F)cc1 | 31.2 (≈ 61.7 µM) | 31.2 (≈ 61.7 µM) | 31.2 (≈ 61.7 µM) | > 6.25 | 15.6 (≈ 30.8 µM) | > 125 | > 125 | 31.2 (≈ 61.7 µM) | 0.7292 | 62.5 (≈ 123 µM) | 31.2 (≈ 61.7 µM) | > 125 | 31.2 (≈ 61.7 µM) | 31.2 (≈ 61.7 µM) | 125 (≈ 247 µM) | 15.6 (≈ 30.8 µM) | 125 (≈ 247 µM) | 89 | 62.5 (≈ 123 µM)
C[C@H](NC(=O)OCc1ccccc1)C(=O)Oc1ccc(Cl)cc1C(=O)Nc1cccc(Cl)c1 | 31.2 (≈ 64.1 µM) | 31.2 (≈ 64.1 µM) | 15.6 (≈ 32.1 µM) | 3.13 (≈ 6.42 µM) | 7.81 (≈ 16 µM) | > 62.5 | > 62.5 | > 62.5 | 0.6995 | > 62.5 | 15.6 (≈ 32.1 µM) | > 62.5 | > 62.5 | 31.2 (≈ 64.1 µM) | > 62.5 | 7.81 (≈ 16 µM) | 62.5 (≈ 128 µM) | 97 | 31.2 (≈ 64.1 µM)
CC(C)[C@@H](NC(=O)OCc1ccccc1)C(=O)Oc1ccc(Cl)cc1C(=O)Nc1ccc(Cl)cc1 | > 62.5 | 31.2 (≈ 60.6 µM) | > 62.5 | > 6.25 | 15.6 (≈ 30.3 µM) | > 62.5 | > 62.5 | > 62.5 | 0.9417 | > 62.5 | > 62.5 | > 62.5 | > 62.5 | 31.2 (≈ 60.6 µM) | > 62.5 | 15.6 (≈ 30.3 µM) | > 62.5 | 77 | > 62.5
C[C@H](NC(=O)OCc1ccccc1)C(=O)Oc1ccc(Cl)cc1C(=O)Nc1ccc(C(F)(F)F)cc1 | 125 (≈ 240 µM) | 31.2 (≈ 60 µM) | 62.5 (≈ 120 µM) | 3.13 (≈ 6.01 µM) | 1.95 (≈ 3.74 µM) | 250 (≈ 480 µM) | 500 (≈ 960 µM) | 250 (≈ 480 µM) | 0.8149 | 250 (≈ 480 µM) | 31.2 (≈ 60 µM) | 15.6 (≈ 30 µM) | 62.5 (≈ 120 µM) | 7.81 (≈ 15 µM) | 500 (≈ 960 µM) | 1.95 (≈ 3.74 µM) | 7.81 (≈ 15 µM) | 99 | 62.5 (≈ 120 µM)
O=C(N[C@@H](Cc1ccccc1)C(=O)Oc1ccc(Cl)cc1C(=O)Nc1ccc(Cl)cc1)OCc1ccccc1 | 31.2 (≈ 55.5 µM) | 15.6 (≈ 27.7 µM) | 15.6 (≈ 27.7 µM) | > 6.25 | 7.81 (≈ 13.9 µM) | 31.2 (≈ 55.5 µM) | 31.2 (≈ 55.5 µM) | 62.5 (≈ 111 µM) | 1.0971 | 62.5 (≈ 111 µM) | 15.6 (≈ 27.7 µM) | > 62.5 | 31.2 (≈ 55.5 µM) | 15.6 (≈ 27.7 µM) | 31.2 (≈ 55.5 µM) | 7.81 (≈ 13.9 µM) | > 62.5 | 16 | 62.5 (≈ 111 µM)
O=C(CNC(=O)OCc1ccccc1)Oc1ccc(Cl)cc1C(=O)Nc1ccc(Cl)cc1 | 62.5 (≈ 132 µM) | 31.2 (≈ 66 µM) | 62.5 (≈ 132 µM) | > 6.25 | 15.6 (≈ 33 µM) | 62.5 (≈ 132 µM) | 31.2 (≈ 66 µM) | > 62.5 | 0.6367 | 62.5 (≈ 132 µM) | 31.2 (≈ 66 µM) | > 62.5 | 62.5 (≈ 132 µM) | 31.2 (≈ 66 µM) | 31.2 (≈ 66 µM) | 15.6 (≈ 33 µM) | > 62.5 | 16 | 62.5 (≈ 132 µM)
C[C@@H](NC(=O)OCc1ccccc1)C(=O)Oc1ccc(Cl)cc1C(=O)Nc1cccc(Cl)c1 | 62.5 (≈ 128 µM) | 31.2 (≈ 64.1 µM) | 31.2 (≈ 64.1 µM) | > 6.25 | 7.81 (≈ 16 µM) | 62.5 (≈ 128 µM) | > 62.5 | > 62.5 | 0.699 | > 62.5 | 31.2 (≈ 64.1 µM) | > 62.5 | > 62.5 | 31.2 (≈ 64.1 µM) | 62.5 (≈ 128 µM) | 7.81 (≈ 16 µM) | > 62.5 | 36 | 62.5 (≈ 128 µM)
O=C(CNC(=O)OCc1ccccc1)Oc1ccc(Cl)cc1C(=O)Nc1cccc(Cl)c1 | 62.5 (≈ 132 µM) | 62.5 (≈ 132 µM) | 62.5 (≈ 132 µM) | > 6.25 | 31.2 (≈ 66 µM) | > 62.5 | > 62.5 | > 62.5 | 0.6119 | > 62.5 | 62.5 (≈ 132 µM) | > 62.5 | > 62.5 | 62.5 (≈ 132 µM) | > 62.5 | 31.2 (≈ 66 µM) | > 62.5 | 7 | > 62.5
O=C(CNC(=O)OCc1ccccc1)Oc1ccc(Cl)cc1C(=O)Nc1ccc(Cl)c(Cl)c1 | > 62.5 | > 62.5 | > 62.5 | > 6.25 | 31.2 (≈ 61.5 µM) | > 62.5 | > 62.5 | > 62.5 | 0.8639 | > 62.5 | 62.5 (≈ 123 µM) | > 62.5 | > 62.5 | > 62.5 | > 62.5 | 31.2 (≈ 61.5 µM) | > 62.5 | 0 | > 62.5
OC(Cn1cncn1)(Cn1cncn1)c1ccc(F)cc1F [FLUCONAZOLE] | 0.98 (≈ 3.2 µM) | 15.6 (≈ 51 µM) | > 125 | – | 1.95 (≈ 6.37 µM) | 3.91 (≈ 12.8 µM) | > 125 | 0.48 (≈ 1.57 µM) | – | 0.12 (≈ 0.392 µM) | > 125 | > 125 | 0.24 (≈ 0.784 µM) | 3.91 (≈ 12.8 µM) | 0.12 (≈ 0.392 µM) | 3.91 (≈ 12.8 µM) | > 125 | – | 0.06 (≈ 0.196 µM)

— ChEMBL document CHEMBL1154547, “Salicylanilide esters of N-protected amino acids as novel antimicrobial agents” (Bioorg Med Chem Lett, 2009)
